Assay results as given in publication PMC11482939 (bioRxiv, 2025).
Entries after “also recorded” stand apart in the source; their conditions may differ. Read-outs that look alike come from different tables or passages of the source.

Experiments:
[1] = system: MP41 and MP38 cells; test: HDAC3 / HDAC8 inhibitor concentration-response testing; format: cell-based, human; conditions: alone or in combination
Summary of the method: (§1)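 Cells treated 72 h with a 10-point 1:3 dilution series from nominal 10 μM top (one compound started at 300 nM), n = 4. Viability read by CellTiter-Glo ATP luminescence and normalized to 0.1% DMSO controls. IC50 and % viability derived by four-parameter log(inhibitor) vs. response fit with variable slope.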

[2] = system: UM cell lines (MP41, MP38, MP46); test: Concentration-response cell viability, UM cell lines overall; format: cell-based, human; conditions: 72 h
[3] = system: WS1 fibroblast cell line; test: Viability assay on non-cancerous fibroblasts; format: cell-based; conditions: for IC50: Fibroblast, read-out: fibroblast IC50; for fold higher IC50 / lower toxicity for non-cancerous cells than for UM cells: WS1 fibroblast IC50 vs UM IC50
Summary of the method: as §1

[4] = system: UM cell lines, including UMM66 cells; test: Romidepsin from two sources in UM cell lines including UMM66; format: cell-based; conditions: Homo sapiens, read-out: IC50 in all UM cell lines including UMM66
[5] = system: UM cells; test: Synergy testing of romidepsin and quisinostat with other hit compounds; format: cell-based, human; conditions: plus EC20 of other candidate compound
[6] = system: MP41 metastatic UM xenograft; test: Metastatic UM xenograft mouse model; format: in vivo, NSG mice; conditions: for survival in comparison with the vehicle group: log-rank test, p > 0.10
Summary of the method: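 Female NSG mice, 16 weeks old, given 1 × 10^5 FACS-sorted RFP-luciferase-transduced MP41 cells via tail vein; n = 10 per group, randomized. From day 7, test compound dosed at 2 mg/kg IP weekly. Weekly IVIS imaging 10 min after 150 mg/kg IP d-luciferin. Endpoint was >20% weight loss or health decline; organs imaged ex vivo; survival compared by log-rank.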

[7] = system: MP41 cells extracted from mouse liver metastases; test: Ex vivo resistance testing of UM cells from mouse liver metastases; format: cell-based, human; conditions: relative to cells from vehicle group
Summary of the method: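 Liver tissue from treated and vehicle mice minced and digested overnight at 4°C in D-MEM with 400 U/mL type IV collagenase and 0.5 μg/mL amphotericin B. Cells grown in UM medium, confirmed as MP41 by RFP fluorescence, then given 10-point 1:3 dilution series for 72 h. Viability read by CellTiter-Glo ATP luminescence relative to 0.1% DMSO.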

[8] = Homo sapiens, read-out: UM IC50, UM cell lines, 72 h
[9] = read-out: UM IC50, UM cell lines

In the case of COc1ccc(Cn2ccc3ccc(C(=O)NO)cc32)cc1 [PCI-34051], the “potency of HDAC3 / HDAC8 inhibitor” value [1] is reported as “neither was potent”.

COc1ccc(-c2nc(N3CCOCC3)c3sc(CN(C)c4ncc(C(=O)NO)cn4)cc3n2)cn1 [Fimepinostat] was tested, and the IC50 [2, 8] was ~11 nM, the IC50 [3] was ~55 nM and the “fold higher IC50 / lower toxicity for non-cancerous cells than for UM cells” value [3] was 4- to 5 fold.

With C/C=C1\NC(=O)[C@H]2CSSCC/C=C/[C@H](CC(=O)N[C@H](C(C)C)C(=O)N2)OC(=O)[C@H](C(C)C)NC1=O [Romidepsin] the IC50 [4] was 2.4 to 5.7 nM, the “synergy with the other 16 compounds” value [5] was “did not find significant synergy” and the IC50 [2, 8] was ~3.5 nM. The “survival in comparison with the vehicle group” value [6] was “did not significantly improve survival rates; also recorded: did not improve the survival rate” and the “acquired drug resistance after long-term in vivo treatment” value (from here on “acquired drug resistance after long-term”) [7] was “No significant resistance was detected”.

For Cn1cc(CNCC2CCN(c3ncc(C(=O)NO)cn3)CC2)c2ccccc21 [Quisinostat], the “synergy with the other 16 compounds” value [5] was “did not find significant synergy”, the IC50 [2, 8] was ~14 nM and the “survival in comparison with the vehicle group” value [6] was “did not significantly improve survival rates”. For the same compound, the IC50 [3] was ~118 nM, the “fold higher IC50 / lower toxicity for non-cancerous cells than for UM cells” value [3] was “approximately 9 fold” and the “acquired drug resistance after long-term” value [7] was “No significant resistance was detected”.

For Nc1cc(F)ccc1NC(=O)/C=C/c1cnn(C/C=C/c2ccccc2)c1 [RGFP966], the “potency of HDAC3 / HDAC8 inhibitor” value [1] was “neither was potent”.

With Cc1[nH]c2ccccc2c1CCNCc1ccc(/C=C/C(=O)NO)cc1 [Panobinostat] the IC50 [2, 8] was ~26 nM, the IC50 [3] was ~124 nM and the “fold higher IC50 / lower toxicity for non-cancerous cells than for UM cells” value [3] was 4- to 5 fold.

In the case of CC(C)C[C@H](NC(=O)[C@H](Cc1ccccc1)NC(=O)c1cnccn1)B(O)O [Velcade], the IC50 [2, 8] is reported as ~7.6 nM, the IC50 [2, 9] is reported as ~8 nM and the IC50 [3] is reported as ~57 nM.

In the case of COc1cc([C@@H]2c3cc4c(cc3[C@H](O)[C@H]3COC(=O)[C@H]23)OCO4)cc(OC)c1OC [Podofilox], the IC50 [2, 8] is reported as ~9.36 nM.

In the case of Nc1ccn([C@@H]2O[C@H](CO)[C@@H](O)C2(F)F)c(=O)n1 [Gemcitabine], the IC50 [2, 8] is reported as ~493 nM.

Work on Cucurbitacin B yielded an IC50 [2, 9] of ~37.9 nM.

For CC[C@@]1(O)C(=O)OCc2c1cc1n(c2=O)Cc2cc3ccccc3nc2-1 [(S)-(+)-Camptothecin], the IC50 ([2]; Homo sapiens, read-out: UM IC50) was ~334 nM.

In the case of CCS(=O)(=O)Nc1ccc(Oc2ccc(F)cc2F)c(-c2cn(C)c(=O)c3[nH]ccc23)c1 [Mivebresib], the IC50 [2, 8] is reported as ~125 nM, the “metastases detected in organs (ex vivo IVIS)” value ([6]; femur, spinal cord) is reported as “prevented the development of detectable spinal cord and femur metastases” and the IC50 [3] is reported as > 10000 nM. The “acquired drug resistance after long-term” value [7] was “No significant resistance was detected”.
